Format in all cases: ADME
Substrate in data set [1]: O=C(O)CCc1cc(C(=O)c2ccc(OC3CCCC3)cc2O)ccc1OCc1ccc2c(O)noc2c1
Description: Drug metabolism assessed as human UGT1A3-mediated T-5224 hydroxyl O-glucuronide formation after 10 to 60 mins in presence of UDP-glucuronic acid by HPLC method. The essentials:
(§1)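 Kinetics used recombinant UGT1A1, 1A3 or 1A8 (0.1 mg protein/mL) with T-5224 at 1–50 μM, 2 mM UDPGA and 60 min at 37°C, in triplicate. G2/G3 were measured by HPLC at 290 nm and fitted to a substrate-inhibition model (Vmax, Km, Ksi). UGT content was quantified by immunoblot, and kcat = Vmax/E0 was derived from it.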

Substrate in data set [2]: O=C(O)CCc1cc(C(=O)c2ccc(OC3CCCC3)cc2O)ccc1OCc1ccc2c(O)noc2c1
Put plainly: Drug metabolism assessed as Kcat to Km ratio for human UGT1A3-mediated T-5224 hydroxyl O-glucuronide formation per mg protein after 10 to 60 mins in presence of UDP-glucuronic acid by HPLC method. The essentials: as §1

Substrate in data set [3]: O=C(O)CCc1cc(C(=O)c2ccc(OC3CCCC3)cc2O)ccc1OCc1ccc2c(O)noc2c1
Put plainly: Drug metabolism assessed as human UGT1A3-mediated T-5224 acyl O-glucuronide formation after 10 to 60 mins in presence of UDP-glucuronic acid by HPLC method. The essentials: as §1

Substrate in data set [4]: O=C(O)CCc1cc(C(=O)c2ccc(OC3CCCC3)cc2O)ccc1OCc1ccc2c(O)noc2c1
Put plainly: Drug metabolism assessed as Kcat to Km ratio for human UGT1A3-mediated T-5224 acyl O-glucuronide formation per mg protein after 10 to 60 mins in presence of UDP-glucuronic acid by HPLC method. The essentials:
as §1

Substrate in data set [5]: O=C(O)CCc1cc(C(=O)c2ccc(OC3CCCC3)cc2O)ccc1OCc1ccc2c(O)noc2c1
Description: Drug metabolism assessed as human UGT1A8-mediated T-5224 hydroxyl O-glucuronide formation after 10 to 60 mins in presence of UDP-glucuronic acid by HPLC method. The essentials:
as §1

B1: UDP-glucuronosyltransferase 1A3 (Homo sapiens) (protein)
chain: MATGLQVPLPWLATGLLLLLSVQPWAESGKVLVVPIDGSHWLSMREVLRELHARGHQAVVLTPEVNMHIKEENFFTLTTYAISWTQDEFDRHVLGHTQLYFETEHFLKKFFRSMAMLNNMSLVYHRSCVELLHNEALIRHLNATSFDVVLTDPVNLCAAVLAKYLSIPTVFFLRNIPCDLDFKGTQCPNPSSYIPRLLTTNSDHMTFMQRVKNMLYPLALSYICHAFSAPYASLASELFQREVSVVDILSHASVWLFRGDFVMDYPRPIMPNMVFIGGINCANRKPLSQEFEAYINASGEHGIVVFSLGSMVSEIPEKKAMAIADALGKIPQTVLWRYTGTRPSNLANNTILVKWLPQNDLLGHPMTRAFITHAGSHGVYESICNGVPMVMMPLFGDQMDNAKRMETKGAGVTLNVLEMTSEDLENALKAVINDKSYKENIMRLSSLHKDRPVEPLDLAVFWVEFVMRHKGAPHLRPAAHDLTWYQYHSLDVIGFLLAVVLTVAFITFKCCAYGYRKCLGKKGRVKKAHKSKTH
For orientation: Km means the substrate concentration at which the rate is half of its maximum. Broadly, the kcat is the number of substrate molecules converted per active site and unit of time at saturation. Broadly, the kcat/Km is the second-order rate constant that governs catalysis at low substrate concentration. Turning to B1, the Michaelis constant (Km) in data set [1] was 17.9 µM; in data set [3], 7.21 µM. Moreover, the values for the turnover number (kcat) in data set [1] and in data set [3] were 0.0138 s⁻¹ and 0.00182 s⁻¹, respectively. For the same protein, the kcat/Km in data set [2] is 774 M⁻¹ s⁻¹; in data set [4] it was 252 M⁻¹ s⁻¹.

B2: UDP-glucuronosyltransferase 1A8 (Homo sapiens) (protein)
chain: MARTGWTSPIPLCVSLLLTCGFAEAGKLLVVPMDGSHWFTMQSVVEKLILRGHEVVVVMPEVSWQLGKSLNCTVKTYSTSYTLEDLDREFMDFADAQWKAQVRSLFSLFLSSSNGFFNLFFSHCRSLFNDRKLVEYLKESSFDAVFLDPFDACGLIVAKYFSLPSVVFARGIACHYLEEGAQCPAPLSYVPRILLGFSDAMTFKERVRNHIMHLEEHLFCQYFSKNALEIASEILQTPVTAYDLYSHTSIWLLRTDFVLDYPKPVMPNMIFIGGINCHQGKPLPMEFEAYINASGEHGIVVFSLGSMVSEIPEKKAMAIADALGKIPQTVLWRYTGTRPSNLANNTILVKWLPQNDLLGHPMTRAFITHAGSHGVYESICNGVPMVMMPLFGDQMDNAKRMETKGAGVTLNVLEMTSEDLENALKAVINDKSYKENIMRLSSLHKDRPVEPLDLAVFWVEFVMRHKGAPHLRPAAHDLTWYQYHSLDVIGFLLAVVLTVAFITFKCCAYGYRKCLGKKGRVKKAHKSKTH
Broadly, the Vmax is the top rate of the reaction or transport when substrate is in excess. As to B2, in data set [5], the Km was determined as 6.05 µM, the Vmax was 0.000206 µmol/min, the kcat came out at 0.00184 s⁻¹ and the kcat/Km is 303 M⁻¹ s⁻¹.
